From ChEMBL document CHEMBL1131413, “Mutational evidence for a common kappa antagonist binding pocket in the wild-type kappa and mutant mu[K303E] opioid receptors” (J Med Chem, 1998)

Key:
[1] = molecular target: Kappa-type opioid receptor (Rattus norvegicus) (UniProt P34975); test: Effect on binding affinity of mutational exchange of Glu297 in the Opioid receptor kappa 1 in transiently expressed […] cells activity expressed as binding ratio with nor-BNI.
[2] = molecular target: Kappa-type opioid receptor (Rattus norvegicus, UniProt P34975, E297K); test: Mutant factor of the compound against kappa[E297K] with Opioid receptor kappa 1 for binding affinity.
[3] = molecular target: Kappa-type opioid receptor (Rattus norvegicus, UniProt P34975); test: Effect on binding affinity of mutational exchange of Glu297 in the Opioid receptor kappa 1 in transiently expressed […] cells activity expressed as binding affinity.; type: cell-based
Mu-type opioid receptor = Mu-type opioid receptor (Rattus norvegicus, UniProt P33535); test: Effect on binding affinity of mutational exchange of Lys303 in the Opioid receptor mu 1 in transiently expressed […] cells activity expressed as binding affinity.; type: cell-based
[4] = molecular target: Opioid receptors; mu & kappa (Homo sapiens) (UniProt P41145+P35372); test: Ratio of Ke value to kappa receptor to that of mu receptor; type: protein assay
How it was run: (§1)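 Selectivity ratios were taken from Ke values measured in smooth muscle (100 nM antagonist, 15 min preincubation). Kappa Ke came from guinea-pig ileum with ethylketazocine, mu Ke from guinea-pig ileum with morphine, and delta Ke from mouse vas deferens with DADLE.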

[5] = molecular target: Opioid receptors; delta & kappa (Homo sapiens) (UniProt P41145+P41143); test: Ratio of Ke value to kappa receptor to that of delta receptor; type: protein assay; how it was run: as §1
[6] = molecular target: Kappa-type opioid receptor (Cavia porcellus) (UniProt P41144); test: Opioid antagonist potencies against Opioid receptor kappa 1 from guinea pig ileum employing ethylketazocine (EKC) as agonist.; type: functional, tissue-based
How it was run: (§2)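 Electrically stimulated guinea-pig ileal longitudinal muscle. Antagonist at 100 nM was incubated 15 min before agonist (ethylketazocine for kappa, morphine for mu). Ke = [antagonist]/(IC50 ratio − 1), where the IC50 ratio is agonist IC50 with antagonist over agonist IC50 alone in the same preparation. Ke is the mean of at least three IC50 ratios.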

[7] = molecular target: Delta-type opioid receptor (Mus musculus) (UniProt P32300); test: Opioid antagonist potencies against Opioid receptor delta 1 from mouse vas-deferens preparation employing [D-Ala2,D-Leu5]enkephalin (DADLE) as agonist.; type: functional
How it was run: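 Electrically stimulated mouse vas deferens. Antagonist at 100 nM was incubated 15 min before the agonist DADLE. Ke = [antagonist]/(IC50 ratio − 1), using agonist IC50 with versus without antagonist in the same preparation. Ke is from an average of at least three IC50 ratios.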

[8] = molecular target: Mu-type opioid receptor (Cavia porcellus) (UniProt P97266); test: Opioid antagonist potencies against Opioid receptor mu 1 from guinea pig ileum employing morphine(M) as agonist.; type: functional, tissue-based; how it was run: as §2
Sequence of Mu-type opioid receptor (Cavia porcellus) (P97266 whole entry): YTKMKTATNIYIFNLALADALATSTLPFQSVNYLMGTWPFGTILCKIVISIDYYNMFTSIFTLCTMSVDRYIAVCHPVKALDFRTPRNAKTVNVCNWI

Sequence of Kappa-type opioid receptor (Rattus norvegicus) (P34975 whole entry): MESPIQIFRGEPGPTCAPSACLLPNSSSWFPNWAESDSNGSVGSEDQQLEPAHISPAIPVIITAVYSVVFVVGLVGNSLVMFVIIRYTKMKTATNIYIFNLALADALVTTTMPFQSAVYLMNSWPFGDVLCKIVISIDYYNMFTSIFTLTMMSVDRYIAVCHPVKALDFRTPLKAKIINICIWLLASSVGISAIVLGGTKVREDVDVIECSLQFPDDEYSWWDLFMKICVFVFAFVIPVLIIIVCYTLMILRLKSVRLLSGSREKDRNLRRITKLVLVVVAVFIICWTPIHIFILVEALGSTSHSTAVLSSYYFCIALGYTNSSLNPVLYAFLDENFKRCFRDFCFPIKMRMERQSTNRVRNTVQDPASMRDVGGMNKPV
Sequence of Kappa-type opioid receptor (Rattus norvegicus, UniProt P34975) (P34975 whole entry, looked up): as the sequence (P34975 whole entry) above
Sequence of Opioid receptors; delta & kappa (Homo sapiens) (P41143 whole entry, looked up): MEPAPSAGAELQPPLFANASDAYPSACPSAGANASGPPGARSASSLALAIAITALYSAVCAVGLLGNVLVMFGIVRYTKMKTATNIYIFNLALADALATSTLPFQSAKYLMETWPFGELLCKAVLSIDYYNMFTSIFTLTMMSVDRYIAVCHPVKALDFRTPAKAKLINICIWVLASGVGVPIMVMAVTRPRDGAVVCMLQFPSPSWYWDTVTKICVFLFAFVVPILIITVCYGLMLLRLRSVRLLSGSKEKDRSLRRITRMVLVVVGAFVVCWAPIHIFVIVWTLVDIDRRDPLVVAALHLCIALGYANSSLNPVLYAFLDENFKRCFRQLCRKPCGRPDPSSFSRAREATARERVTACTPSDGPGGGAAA
Sequence of Opioid receptors; delta & kappa (Homo sapiens) (P41145 whole entry, looked up): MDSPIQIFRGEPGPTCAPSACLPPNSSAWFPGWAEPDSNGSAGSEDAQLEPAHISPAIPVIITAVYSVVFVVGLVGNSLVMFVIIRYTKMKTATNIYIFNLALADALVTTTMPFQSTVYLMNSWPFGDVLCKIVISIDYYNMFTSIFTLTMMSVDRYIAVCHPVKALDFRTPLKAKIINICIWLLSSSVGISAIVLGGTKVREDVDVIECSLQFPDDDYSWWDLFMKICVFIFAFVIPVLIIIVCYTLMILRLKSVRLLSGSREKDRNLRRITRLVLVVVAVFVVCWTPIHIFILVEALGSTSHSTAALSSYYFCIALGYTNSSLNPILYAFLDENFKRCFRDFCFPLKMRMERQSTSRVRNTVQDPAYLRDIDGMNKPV
Sequence of Opioid receptors; mu & kappa (Homo sapiens) (P35372 whole entry, looked up): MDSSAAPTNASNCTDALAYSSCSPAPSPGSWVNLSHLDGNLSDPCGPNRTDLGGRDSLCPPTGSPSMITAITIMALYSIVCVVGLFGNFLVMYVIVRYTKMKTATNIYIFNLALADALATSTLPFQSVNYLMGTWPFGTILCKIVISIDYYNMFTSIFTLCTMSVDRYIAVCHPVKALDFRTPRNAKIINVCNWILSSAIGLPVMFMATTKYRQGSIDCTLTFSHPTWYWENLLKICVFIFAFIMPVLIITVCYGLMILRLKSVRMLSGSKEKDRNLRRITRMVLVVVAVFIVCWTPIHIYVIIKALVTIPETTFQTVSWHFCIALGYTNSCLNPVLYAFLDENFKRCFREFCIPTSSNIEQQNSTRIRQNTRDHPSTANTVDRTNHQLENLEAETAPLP
Sequence of Opioid receptors; mu & kappa (Homo sapiens) (P41145 whole entry, looked up): as the sequence (P41145 whole entry, looked up) above
Sequence of Kappa-type opioid receptor (Rattus norvegicus, UniProt P34975, E297K) (P34975 whole entry E297K): as the sequence (P34975 whole entry) above, with E297K counted along it
Sequence of Mu-type opioid receptor (P33535 whole entry, looked up): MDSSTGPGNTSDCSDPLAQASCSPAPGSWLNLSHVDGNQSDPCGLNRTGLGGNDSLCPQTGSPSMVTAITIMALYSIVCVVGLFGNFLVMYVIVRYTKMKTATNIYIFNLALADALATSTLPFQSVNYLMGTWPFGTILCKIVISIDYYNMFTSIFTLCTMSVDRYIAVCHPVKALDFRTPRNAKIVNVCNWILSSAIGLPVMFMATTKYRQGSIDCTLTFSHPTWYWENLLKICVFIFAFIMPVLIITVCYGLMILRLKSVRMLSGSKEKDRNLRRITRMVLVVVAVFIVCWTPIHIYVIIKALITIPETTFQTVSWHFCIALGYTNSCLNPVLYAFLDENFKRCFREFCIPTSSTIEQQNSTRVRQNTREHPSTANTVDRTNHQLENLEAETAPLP
Sequence of Kappa-type opioid receptor (Cavia porcellus) (P41144 whole entry): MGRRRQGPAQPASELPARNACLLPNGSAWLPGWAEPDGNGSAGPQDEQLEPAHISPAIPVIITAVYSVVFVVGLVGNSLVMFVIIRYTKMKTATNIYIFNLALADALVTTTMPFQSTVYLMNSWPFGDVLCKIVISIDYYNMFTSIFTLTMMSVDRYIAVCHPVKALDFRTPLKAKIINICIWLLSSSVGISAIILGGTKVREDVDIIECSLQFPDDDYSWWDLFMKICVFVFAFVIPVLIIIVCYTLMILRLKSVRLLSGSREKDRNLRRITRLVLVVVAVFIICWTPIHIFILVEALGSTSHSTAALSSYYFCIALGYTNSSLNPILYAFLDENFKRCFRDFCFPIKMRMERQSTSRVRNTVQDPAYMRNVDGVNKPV
Sequence of Delta-type opioid receptor (Mus musculus) (P32300 whole entry): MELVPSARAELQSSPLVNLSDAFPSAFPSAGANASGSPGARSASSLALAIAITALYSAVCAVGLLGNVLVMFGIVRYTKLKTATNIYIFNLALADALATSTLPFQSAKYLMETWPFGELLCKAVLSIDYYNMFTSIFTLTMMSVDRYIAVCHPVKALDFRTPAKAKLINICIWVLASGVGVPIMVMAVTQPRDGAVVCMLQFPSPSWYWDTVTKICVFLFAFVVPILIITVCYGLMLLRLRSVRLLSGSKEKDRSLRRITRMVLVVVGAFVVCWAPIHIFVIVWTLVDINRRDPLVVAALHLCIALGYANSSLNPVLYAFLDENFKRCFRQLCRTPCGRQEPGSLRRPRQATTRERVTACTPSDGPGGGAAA

| Structure (SMILES) | Fana [1] | Ki [2] | Ki [3] | Ki (Mu-type opioid receptor) | Selectivity [4] | Selectivity [5] | Ke [6] | Ke [7] | Ke [8] |
| --- | --- | --- | --- | --- | --- | --- | --- | --- | --- |
| Oc1ccc2c3c1O[C@H]1c4[nH]c5c(c4C[C@@]4(O)[C@@H](C2)N(CC2CC2)CC[C@]314)C[C@@]1(O)[C@H]2Cc3ccc(O)c4c3[C@@]1(CCN2CC1CC1)[C@H]5O4 | 1 | – | – | – | – | – | – | – | – |
| N#CN=C(N)Nc1ccc2[nH]c3c(c2c1)C[C@@]1(O)C2Cc4ccc(O)c5c4[C@@]1(CCN2CC1CC1)[C@H]3O5 | – | 2.48 nM | 0.27 nM | 4.04 nM | – | – | – | – | – |
| N=C(N)Nc1ccc2[nH]c3c(c2c1)C[C@@]1(O)[C@H]2Cc4ccc(O)c5c4[C@@]1(CCN2CC1CC1)[C@H]3O5 [GUANIDINONALTRINDOLE] | 0.75 | 12.9 nM | 0.09 nM | 9.23 nM | 208 | 799 | – | – | – |
| N#CN/C(N)=N/c1ccc2[nH]c3c(c2c1)C[C@@]1(O)C2Cc4ccc(O)c5c4[C@@]1(CCN2CC1CC1)[C@H]3O5 | 2.25 | – | – | – | 5 | 3 | 3.13 nM | 9.08 nM | 16.1 nM |
